The values that follow come from the EternaBench riboswitch data.

The data set relates to MS2 coat protein. The data set is described as follows: apparent Kd, MS2 coat protein; higher = weaker binding; RNA-MaP array; FMN 200 µM where present. The method, boiled down:
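Binding was read on Illumina sequencing-chip clusters where stalled E. coli RNA polymerase had transcribed each design. A titration of SNAP-549-labelled MS2 coat protein began at 0.7 or 1.5 nM and doubled to 3 µM, once without ligand and once with constant ligand, in 100 mM Tris-HCl pH 7.5, 80 mM KCl, 4 mM MgCl2, BSA, DTT, yeast tRNA and Tween-20. The apparent Kd is the median of filtered per-cluster binding-curve fits, based on green signal normalised to red-channel RNA signal and control-cluster median Fmax.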

Setting [1] is: designed as: OFF switch for flavin mononucleotide, no ligand.
Setting [2] is: ligand present: flavin mononucleotide, designed as: OFF switch for flavin mononucleotide.
The mark [3] stands for this setting: designed as: ON switch for flavin mononucleotide, no ligand.
Where [4] appears, read: ligand present: flavin mononucleotide, designed as: ON switch for flavin mononucleotide.

Broadly, the apparent Kd is a dissociation constant that holds for the conditions of the assay. Take “GUCAGGUGAGGAUAUACGCGGCUGACGAAACGUUAUACCGAGUAGAAGGCACAUGAGGAUCACCCAUGUUCGGG”: the “apparent Kd” value under setting [1] worked out at 109 nM and the “apparent Kd” value under setting [2] is 59.6 nM.
In the case of “AUGUGGUUCCCGGCCAUCGUGUACGAGGAUAUCCUCGAACAUGAGGAUCACCCAUGUAACGUUGUGGAGAAGGCGUACGCUUGG”, the “apparent Kd” value came to 130 nM under setting [3] and 7.73 nM under setting [4].
Turning to “CCGUCCUGAGGAUAUCCACCCUCAUACAUGAGGAUCACCCAUGUUCACCUUUGGGUUCCCGGAGAAGGCAGUUUUC”, the “apparent Kd” value is, setting by setting: under setting [1], 80.2 nM; under setting [2], 109 nM.
For the sequence “UAGUAUAAGGGCAUUAAACAUGAGGAUCACCCAUGUACGAUAGAGGAUAUGCAUUUCAGUUUAGAGUAGAAGGUUAGAGAAUAU”, the “apparent Kd” value was 39.1 nM under setting [1] and 47.4 nM under setting [2].
As to “CACCGUAACAGAGGAUAUCAAACAUGAGGAUCACCCAUGUAAUAAAUGAGAAUUUCGAAUGUACCUGAGAAGGCUGAAACCGGC”, the “apparent Kd” value reads like this: under setting [1], 35.6 nM; under setting [2], 41.1 nM.
For the sequence “GGUUGUCAUAGUCAUCCUUUCCGUACAUGAGGAUCACCCAUGUAGGAUAUGCUACUCAAAGAGUAGCAGAAGGGCGUGUGUCUU”, the “apparent Kd” value reads like this: under setting [1], 17.2 nM; under setting [2], 18.8 nM.
Regarding “CAAUAUAACACAGGAUAUGUCUCGUUUACAUGAGGAUCACCCAUGUCCGAAACAGAAGGGUGACCCGAUAUAGGACGUUGGGUG”, the “apparent Kd” value is, setting by setting: under setting [3], 56.3 nM; under setting [4], 18 nM.
“CGUUGGUCAGGAUAUGGUGGGCUGGUCGCGCGGCCGGGUGGCUAGAAGGGACAUGAGGAUCACCCAUGUACGGC”: the “apparent Kd” value under setting [1] turned out to be 21.5 nM and the “apparent Kd” value under setting [2] was 40.5 nM.
For the sequence “CUCAUGUAAGGAUAUCAGUAGUAAAAAAAUAAAAUUACUACUGAGAAGGUACAUGAGGAUCACCCAUGUCCUGG”, the “apparent Kd” value turned out to be 33.3 nM under setting [1] and 17.9 nM under setting [2].
On to “AAUAAUCAGUAAGGAUAUACUAGCGAUUAGCUUGUAGAAGGUACAGUCUUAUGUAUAACAAAUUAACAUGAGGAUCACCCAUGU”, for which the “apparent Kd” value under setting [3] came out at 9.19 nM and the “apparent Kd” value under setting [4] amounted to 7.65 nM.
Take “CUUUUGUGAGGAUAUUAGUAGUAAAUAAAUAAAAUUACUACUGAGAAGGCACAUGAGGAUCACCCAUGUUCCUU”: the “apparent Kd” value came out at 12.6 nM under setting [1] and 38 nM under setting [2].
As for “UUAGCAACAUGAGGAUCACCCAUGUAGGAUAUCGCUAUUGUAAUCAUGAAACAUGAUUACAAUAGCGAGAAGGACAUAUGCUAG”, the “apparent Kd” value is 9.88 nM under setting [1] and 10.7 nM under setting [2].
As for “AGGUCGGGAUAAGGGCAUUCGACUCAGGAUAUGGGAGGUUUACAUGAGGAUCACCCAUGUUUCACCCAGAAGGGAGUUCAAACU”, the “apparent Kd” value is 7.59 nM under setting [3] and 5.84 nM under setting [4].
Consider “AAUUCACAUGAGGAUCACCCAUGUCAGGAUAUGCUGACGCGGGUUUCGGUGCGUGUUGGCAGAAGGGACAGCUA”, for which the “apparent Kd” value under setting [1] came out at 193 nM and the “apparent Kd” value under setting [2] was 204 nM.
On to “GCAAUGCCUGACAUGAGGAUCACCCAUGUUAGAUUGUUAUGUCAGGAUAUUGUCUAGAAACUAGACAAGAAGGGAUGCAUUGCU”, for which the “apparent Kd” value under setting [3] stood at 313 nM and the “apparent Kd” value under setting [4] was 25.1 nM.
Taken in the same sequence, the figures for “CGGUCGAUAUCAGGAUAUCGAUUAAUUACAUGAGGAUCACCCAUGUUGACAAGGAAUAUAACAUGCGAGAAGGGAUUACGAUCG” were 10.1 nM and 8.45 nM.
In the case of “UUUGCAUUCCGAGGAUAUUCAUAUAAUGACUUCACAUGAGGAUCACCCAUGUGGCGAUAGCCUAGGGAGAAGGCGGUUUGCUUU”, the “apparent Kd” value came to 25.6 nM under setting [3] and 20.6 nM under setting [4].
Consider “ACGAGGGUUACAGGAUAUGAAGCUAAAACGGCGUUAGAAGGGUAUACAGAGUUACAUGAGGAUCACCCAUGUUGUGACUUCGAA”, for which the “apparent Kd” value came out at 33.6 nM under setting [1] and 41 nM under setting [2].
Consider “CAGGUAGACUGAGGAUAUACAAUAAAGACCUAGUCUAUCUAGGUCUCCACAUGAGGAUCACCCAUGUAGAAGGCAGUCUGCCUG”, for which the “apparent Kd” value under setting [1] stood at 18.1 nM and the “apparent Kd” value under setting [2] came to 44.2 nM.
In the case of “CAUUAUUAUCGAGGAUAUCGUAUUGAGAUACUAUGAGAAGGCGGGAUAAACAUGAGGAUCACCCAUGUGAGCCGGAUGCUUGUG”, the “apparent Kd” value amounted to 17.1 nM under setting [1] and 14.8 nM under setting [2].
“AACUGACAUGAGGAUCACCCAUGUCAGGAUAUGACAUCGAAAAUAAAAUAAAUCGUUGUCAGAAGGGACAUGGG”: the “apparent Kd” value under setting [1] is 21.4 nM and the “apparent Kd” value under setting [2] came to 19.3 nM.
For “UUCCUCAAGUAAGGAUAUACCACGGUAUGCUGAGUAGAAGGUACAUGAGGAUCACCCAUGUGCAUCCCACGAUUGCAUUGGUCA”, the “apparent Kd” value by setting is: under setting [1], 30.4 nM; under setting [2], 145 nM.
On to “AAAAAACAUGAGGAUCACCCAUGUCAGGAUAUCUGUAUUCAAUCCUCGGAUUGAAUACAGAGAAGGGACAUGGA”, for which the “apparent Kd” value by setting is: under setting [1], 42 nM; under setting [2], 22.8 nM.
In the case of “AGGUACAUCAUAGGAUAUCGUGUGUAAACAUGAGGAUCACCCAUGUCAUCCGAGAGUAUAUCGACCGAGAAGGGUGAUGUACCU”, the “apparent Kd” value under setting [3] was determined as 22 nM and the “apparent Kd” value under setting [4] worked out at 32.5 nM.
Regarding “CGGCACCAAGGAUAUACAUGAGGAUCACCCAUGUUUUUUGGGCCCUUAAAAUCUACGUGUAGAAGGUGGGUCGA”, the “apparent Kd” value reads like this: under setting [1], 49.9 nM; under setting [2], 56.9 nM.
On to “AGUGUCAUCGAGAAGGCCUCAACAUGAGGAUCACCCAUGUUGCAAAAUGGGAGGAUAUCGAUGAUACAGCUACGUUUCGUAGCA”, for which the “apparent Kd” value by setting is: under setting [3], 15.3 nM; under setting [4], 5.21 nM.
As to “GGAAAACAUGAGGAUCACCCAUGUAAGGAUAUGCAAAAGGAUAUAGAAGGAAAAAAAAGCAGAAGGUACAAAGG”, the “apparent Kd” value reads like this: under setting [1], 39.9 nM; under setting [2], 74.8 nM.
With “GGACGUCACAUGAACAUGAGGAUCACCCAUGUAAAUUCUCAUGAGGAUAUGGUUCCUAAUUGGAACCAGAAGGCGUGGACGUCC”, the “apparent Kd” value under setting [3] amounted to 957 nM and the “apparent Kd” value under setting [4] stood at 430 nM.
Take “GAUAGGACAGAGAAGGACAUGGCUAGAGAUACUAGCAUAUGAACCUUCACAUGAGGAUCACCCAUGUAGGAUAUCUGUCCUAUC”: the “apparent Kd” value under setting [1] turned out to be 3.8 nM and the “apparent Kd” value under setting [2] came out at 4.86 nM.
As for “GGCUGUCUCGCAGGAUAUGCUGAUCAGAAACUAGCAGAAGGGUGAUCCAGUCGAGGUUUGACAUGAGGAUCACCCAUGUGGAGU”, the “apparent Kd” value runs as follows: under setting [3], 29.4 nM; under setting [4], 55.8 nM.
Consider “UCGCGGGUGCAGAAGGGAUAGGCCUAUUGUCGUGGUGUCCAAACUUAACAUGAGGAUCACCCAUGUCAGGAUAUGCCCACGCGA”, for which the “apparent Kd” value reads like this: under setting [1], 73.9 nM; under setting [2], 117 nM.
Consider “GCACUGCGAGGAUAUACAUGAGGAUCACCCAUGUGUCGGCAGCGAUGCCAGUACAAAUGUAGAAGGCGCGUAAA”, for which the “apparent Kd” value stood at 25.9 nM under setting [1] and 114 nM under setting [2].
For “UUGUGUGUAGAGGAUAUCUGCGCGCGCGCGCGCGGAGAAGGCUGUACAUGAGGAUCACCCAUGUUGUGUGUGUG”, the “apparent Kd” value was found to be 71.8 nM under setting [1] and 29.9 nM under setting [2].
As for “GUGGUACAUGAGGAUCACCCAUGUUAGGAUAUCGCGUGAGGUUUUACUUCCACACACACGAGAAGGGACGUCUU”, the “apparent Kd” value worked out at 44.3 nM under setting [1] and 36.2 nM under setting [2].
“UCAUACUUUCGAGGAUAUCGGUUAACAUAUUAACGAGAAGGCGAUAUAUUGUUUAAUCUUAUAAACAUGAGGAUCACCCAUGUA”: the “apparent Kd” value was found to be 33.9 nM under setting [3] and 25.4 nM under setting [4].
“GGUGUCGCAUGAGGAUAUGGUCAGCUUUGCUGACCAGAAGGCAUGUCAAUAGACAUGAGGAUCACCCAUGUAGUAAAGACACCA”: the “apparent Kd” value under setting [4] stood at 37.1 nM.
In the case of “AAGGUGCAGGUACAGGAUAUGUUGCUCGUAACAUGAGGAUCACCCAUGUACCUAUGAGAUUAAAUGCAGAAGGGUGCACACCAAA”, the “apparent Kd” value is, setting by setting: under setting [3], 792 nM; under setting [4], 87.5 nM.
On to “GUCAGCCCGUGAGGAUAUACAACACUGCUUCGGCAGUGUAUUAAGAUCACAUGAGGAUCACCCAUGUAGAAGGCACGAGCUGAU”, for which the “apparent Kd” value by setting is: under setting [1], 13.1 nM; under setting [2], 266 nM.
As for “CGAGCUGCUGUGAGGAUAUACCUAUGGAUGCGUGGGUAGAAGGCACAUGAGGAUCACCCAUGUCCUGCAGCUCG”, the “apparent Kd” value amounted to 42.1 nM under setting [1] and 241 nM under setting [2].
As for “GUAUCACGAGGAUAUACAUGAGGAUCACCCAUGUAGAAGCCAUGUGGUGCUCAAGUAUGUAGAAGGCGUGCUCC”, under setting [2], the “apparent Kd” value came out at 33.3 nM.
Regarding “GGAGCAGGGUGAGGAUAUGUAAAAUUCGAAAGGACAGAAGGCACUUAACCAACAUGAGGAUCACCCAUGUAGGCGACGGCACCA”, the “apparent Kd” value is 30 nM under setting [3] and 21.8 nM under setting [4].
As for “AGAUAACAUGUAGGAUAUCGAGGCCUGAGGCCUCGAGAAGGACAUGAGGAUCACCCAUGUAGUUGUACUAUGGGAUCACGCACU”, the “apparent Kd” value under setting [1] is 620 nM and the “apparent Kd” value under setting [2] worked out at 186 nM.
“CGUUAAUCCUAGGAUAUGCUAGACGAAAGUCUAGCAGAAGGAGGAACAUGAGGAUCACCCAUGUGUCCUAAACG”: the “apparent Kd” value stood at 16.8 nM under setting [1] and 26.7 nM under setting [2].
With “AUUAUUUAUAGUUAUUGGUAAUUGACAGAAGGUGAAAGUGUCACAUGAGGAUCACCCAUGUUCUUCAAGGAUAUGUUGGUUUAC”, the “apparent Kd” value by setting is: under setting [3], 37.6 nM; under setting [4], 8.4 nM.
Consider “GUGCGACAUGAGGAUCACCCAUGUGAGGAUAUCCCGGGCCGGGCUUUUGCCCGGCCCGGGAGAAGGCGCGUCGU”, for which the “apparent Kd” value came to 68.4 nM under setting [1] and 70.7 nM under setting [2].
With “GCACUGACAGGAUAUACAUGAGGAUCACCCAUGUGACCCUUAUAGUACUCGCGUACUGGUAGAAGGGUCUGUGC”, the “apparent Kd” value amounted to 78.8 nM under setting [1] and 558 nM under setting [2].
Regarding “UCGUUUGUACUAGGAUAUACCGACGAAAGAUCAGUAGAAGGAGUAACAGACAUGAGGAUCACCCAUGUAUGGGUCCUUAAACAA”, the “apparent Kd” value under setting [1] turned out to be 35.8 nM and the “apparent Kd” value under setting [2] worked out at 217 nM.
For “AUGCGUGGCUAGGAUAUUGAGGAAAUUAGUCAGCGAGAAGGAGCCACAUGAGGAUCACCCAUGUGGUGAAGCUC”, the “apparent Kd” value reads like this: under setting [1], 15.5 nM; under setting [2], 60.3 nM.
